Tests used:
[1] = Ratio of radioactivity in brainstem of rat brain to that of rat cerebellum after intravenous administration after 120 min; format: functional
In short: (§1)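 Male Sprague–Dawley rats (200–250 g) given ~20 μCi [123I] tracer iv in 0.2 mL 10% ethanol/saline under ketamine/xylazine; killed at 5, 30, 60, 120 min (n = 5; n = 4 at 120 min). Brain regions dissected, gamma counted, decay-corrected to %ID/g; regional uptake divided by cerebellum.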

[2] = Ratio of radioactivity in rest of rat brain to that of rat cerebellum after intravenous administration after 120 min; format: functional; in short: as §1
Rattus norvegicus [3] = assay: Distribution in hippocampus of rat brain after intravenous administration by using [123I]ZIET after 5 min; format: ADME, organism-based; settings: in vivo
In short: (§2)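 Male Sprague–Dawley rats (200–250 g), fed ad libitum, given ~20 μCi radiotracer iv via tail-vein cannula in 0.2 mL 10% ethanol/saline under ketamine/xylazine im anesthesia. Killed at 5, 30, 60 or 120 min (n = 5; n = 4 at 120 min). Brain regions dissected, weighed, gamma-counted with dose standards, decay-corrected; mean %ID/g ± SE.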

Rattus norvegicus [4] = assay: Distribution of the radio labelled compound in thyroid of rat brain after intravenous administration in presence of reboxetine after 60 min; format: ADME, organism-based, Thyroid gland; settings: in vivo, 1 h
In short: (§3)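 Male Sprague–Dawley rats (200–250 g) under ketamine/xylazine anaesthesia with tail-vein cannulas. Blocker or none given 15 min before ~20 μCi [123I] tracer iv in 0.2 mL 10% ethanol/saline; blocker dose 4 mg/kg.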

[5] = Ratio of radioactivity in rest of rat brain to that of rat cerebellum after intravenous administration after 60 min; format: functional; in short: as §1
Rattus norvegicus [6] = assay: Distribution in occipital cortex of rat brain after intravenous administration by using [123I]ZIET after 120 min; format: ADME, organism-based; settings: in vivo, 2 h; in short: as §2
Rattus norvegicus [7] = assay: Distribution of the radio labelled compound in rest of rat brain after intravenous administration in presence of reboxetine after 60 min; format: ADME, organism-based; settings: in vivo, 1 h; in short: as §3
Rattus norvegicus [8] = assay: Distribution of the radio labelled compound in occipital cortex of rat brain after intravenous administration in presence of RTI-113 after 60 min; format: ADME, organism-based; settings: in vivo, 1 h; in short: as §3
Rattus norvegicus [9] = assay: Distribution of the radio labelled compound in striatum of rat brain after intravenous administration in presence of reboxetine after 60 min; format: ADME, organism-based; settings: in vivo, 1 h; in short: as §3
Rattus norvegicus [10] = assay: Distribution in cerebellum of rat brain after intravenous administration by using [123I]ZIET after 120 min; format: ADME, organism-based; settings: in vivo, 2 h; in short: as §2
[11] = Ratio of radioactivity in frontal cortex of rat brain to that of rat cerebellum after intravenous administration after 120 min; format: functional; in short: as §1
Rattus norvegicus [12] = assay: Distribution of the radio labelled compound in frontal cortex of rat brain after intravenous administration in presence of RTI-113 after 60 min; format: ADME, organism-based; settings: in vivo, 1 h; in short: as §3
Rattus norvegicus [13] = assay: Distribution in brainstem of rat brain after intravenous administration by using [123I]ZIET after 30 min; format: ADME, organism-based; settings: in vivo, 0.5 h; in short: as §2
Rattus norvegicus [14] = assay: Distribution of the radio labelled compound in hypothalamus of rat brain after intravenous administration in presence of reboxetine after 60 min; format: ADME, organism-based; settings: in vivo, 1 h; in short: as §3
[15] = Ratio of radioactivity in occipital cortex of rat brain to that of rat cerebellum after intravenous administration after 5 min; format: functional; in short: as §1
[16] = Ratio of radioactivity in brainstem of rat brain to that of rat cerebellum after intravenous administration after 30 min; format: functional; in short: as §1
Rattus norvegicus [17] = assay: Distribution in brainstem of rat brain after intravenous administration by using [123I]ZIET after 5 min; format: ADME, organism-based; settings: in vivo; in short: as §2
Rattus norvegicus [18] = assay: Distribution in occipital cortex of rat brain after intravenous administration by using [123I]ZIET after 60 min; format: ADME, organism-based; settings: in vivo, 1 h; in short: as §2
Rattus norvegicus [19] = assay: Distribution in cerebellum of rat brain after intravenous administration by using [123I]ZIET after 30 min; format: ADME, organism-based; settings: in vivo, 0.5 h; in short: as §2
Rattus norvegicus [20] = assay: Distribution of the radio labelled compound in thyroid of rat brain after intravenous administration in presence of citalopram after 60 min; format: ADME, organism-based, Thyroid gland; settings: in vivo, 1 h; in short: as §3
Rattus norvegicus [21] = assay: Distribution of the radio labelled compound in brainstem of rat brain after intravenous administration in absence of blocker after 60 min; format: ADME, organism-based; settings: in vivo, 1 h
In short: (§4)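 Male Sprague–Dawley rats (200–250 g), ketamine/xylazine anesthesia, tail-vein cannula. Blocker (4 mg/kg) or nothing given 15 min before iv [123I]ZIET in 10% ethanol/saline. Killed 60 min post-tracer.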

[22] = Ratio of radioactivity in brainstem of rat brain to that of rat cerebellum after intravenous administration after 5 min; format: functional; in short: as §1
Rattus norvegicus [23] = assay: Distribution in hippocampus of rat brain after intravenous administration by using [123I]ZIET after 60 min; format: ADME, organism-based; settings: in vivo, 1 h; in short: as §2
Rattus norvegicus [24] = assay: Distribution in hippocampus of rat brain after intravenous administration by using [123I]ZIET after 30 min; format: ADME, organism-based; settings: in vivo, 0.5 h; in short: as §2
Rattus norvegicus [25] = assay: Distribution of the radio labelled compound in rest of rat brain after intravenous administration in presence of citalopram after 60 min; format: ADME, organism-based; settings: in vivo, 1 h; in short: as §3
Rattus norvegicus [26] = assay: Distribution of the radio labelled compound in blood of rat brain after intravenous administration in presence of RTI-113 after 60 min; format: ADME, organism-based; settings: in vivo, 1 h; in short: as §4
[27] = Ratio of radioactivity in brainstem of rat brain to that of rat cerebellum after intravenous administration after 60 min; format: functional; in short: as §1
Rattus norvegicus [28] = assay: Distribution in hippocampus of rat brain after intravenous administration by using [123I]ZIET after 120 min; format: ADME, organism-based; settings: in vivo, 2 h; in short: as §2
Rattus norvegicus [29] = assay: Distribution in brainstem of rat brain after intravenous administration by using [123I]ZIET after 60 min; format: ADME, organism-based; settings: in vivo, 1 h; in short: as §2
Rattus norvegicus [30] = assay: Distribution in hypothalamus of rat brain after intravenous administration by using [123I]ZIET after 120 min; format: ADME, organism-based; settings: in vivo, 2 h; in short: as §2
[31] = Ratio of radioactivity in striatum of rat brain to that of rat cerebellum after intravenous administration after 5 min; format: functional; in short: as §1
Rattus norvegicus [32] = assay: Distribution of the radio labelled compound in cerebellum of rat brain after intravenous administration in presence of citalopram after 60 min; format: ADME, organism-based; settings: in vivo, 1 h; in short: as §3
[33] = Ratio of radioactivity in hippocampus of rat brain to that of rat cerebellum after intravenous administration after 30 min; format: functional; in short: as §1
Rattus norvegicus [34] = assay: Distribution of the radio labelled compound in striatum of rat brain after intravenous administration in absence of blocker after 60 min; format: ADME, organism-based; settings: in vivo, 1 h; in short: as §3
Rattus norvegicus [35] = assay: Distribution of the radio labelled compound in occipital cortex of rat brain after intravenous administration in presence of citalopram after 60 min; format: ADME, organism-based; settings: in vivo, 1 h; in short: as §3
Rattus norvegicus [36] = assay: Distribution in rest of rat brain after intravenous administration by using [123I]ZIET after 60 min; format: ADME, organism-based; settings: in vivo, 1 h; in short: as §2
Rattus norvegicus [37] = assay: Distribution in blood of rat brain after intravenous administration by using [123I]ZIET after 5 min; format: ADME, organism-based; settings: in vivo; in short: as §2
Rattus norvegicus [38] = assay: Distribution in striatum of rat brain after intravenous administration by using [123I]ZIET after 120 min; format: ADME, organism-based; settings: in vivo, 2 h; in short: as §2
[39] = Ratio of radioactivity in hippocampus of rat brain to that of rat cerebellum after intravenous administration after 120 min; format: functional; in short: as §1
Rattus norvegicus [40] = assay: Distribution of the radio labelled compound in blood of rat brain after intravenous administration in absence of blocker after 60 min; format: ADME, organism-based; settings: in vivo, 1 h; in short: as §4
Rattus norvegicus [41] = assay: Distribution in blood […] after intravenous administration by using [123I]-ZIET after 60 min; format: ADME, organism-based; settings: in vivo, 1 h; in short: as §2
[42] = Ratio of radioactivity in frontal cortex of rat brain to that of rat cerebellum after intravenous administration after 60 min; format: functional; in short: as §1
Rattus norvegicus [43] = assay: Distribution of the radio labelled compound in hippocampus of rat brain after intravenous administration in presence of reboxetine after 60 min; format: ADME, organism-based; settings: in vivo, 1 h; in short: as §3
[44] = Ratio of radioactivity in striatum of rat brain to that of rat cerebellum after intravenous administration after 120 min; format: functional; in short: as §1

## COC(=O)C1C(c2ccc(/C=C\[123I])cc2)CC2CCC1N2C (centres undefined)
[1]
  Ratio: 3
[2]
  Ratio: 2.8
Rattus norvegicus [3]
  Activity: 0.38
Rattus norvegicus [4]
  Activity: 1.12
[5]
  Ratio: 2
Rattus norvegicus [6]
  Activity: 0.42
Rattus norvegicus [7]
  Activity: 0.34
Rattus norvegicus [8]
  Activity: 0.42
Rattus norvegicus [9]
  Activity: 0.45
Rattus norvegicus [10]
  Activity: 0.14
[11]
  Ratio: 3.4
Rattus norvegicus [12]
  Activity: 0.49
Rattus norvegicus [13]
  Activity: 0.65
Rattus norvegicus [14]
  Activity: 0.46
[15]
  Ratio: 1.3
[16]
  Ratio: 1.5
Rattus norvegicus [17]
  Activity: 0.35
Rattus norvegicus [18]
  Activity: 0.63
Rattus norvegicus [19]
  Activity: 0.42
Rattus norvegicus [20]
  Activity: 0.93
Rattus norvegicus [21]
  Activity: 0.33
[22]
  Ratio: 1
Rattus norvegicus [23]
  Activity: 0.63
Rattus norvegicus [24]
  Activity: 0.72
Rattus norvegicus [25]
  Activity: 0.18
Rattus norvegicus [26]
  Activity: 0.24
[27]
  Ratio: 2
Rattus norvegicus [28]
  Activity: 0.47
Rattus norvegicus [29]
  Activity: 0.54
Rattus norvegicus [30]
  Activity: 0.6
[31]
  Ratio: 1.1
Rattus norvegicus [32]
  Activity: 0.1
[33]
  Ratio: 1.7
Rattus norvegicus [34]
  Activity: 0.42
Rattus norvegicus [35]
  Activity: 0.2
Rattus norvegicus [36]
  Activity: 0.54
Rattus norvegicus [37]
  Activity: 0.45
Rattus norvegicus [38]
  Activity: 0.52
[39]
  Ratio: 3.4
Rattus norvegicus [40]
  Activity: 0.22
Rattus norvegicus [41]
  Activity: 0.43
[42]
  Ratio: 2.6
Rattus norvegicus [43]
  Activity: 0.41
[44]
  Ratio: 3.7

Source: ChEMBL document CHEMBL1149321, “Synthesis, radiosynthesis, and biological evaluation of carbon-11 and iodine-123 labeled 2beta-carbomethoxy-3beta-[4'-((Z)-2-haloethenyl)phenyl]tropanes: candidate radioligands for in vivo imaging of the serotonin transporter” (J Med Chem, 2004)
